For data set [1], the target named is T1, Nuclear receptor subfamily 1 group I member 3 (Mus musculus, UniProt O35627, H213A). Description: Enhancement of nuclear co-repressor receptor binding to mouse CAR H213A mutant […] at 10 uM by yeast two-hybrid assay. It is filed as cell-based. The method in brief:
(§1)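 Yeast two-hybrid: yeast expressing wild-type or mutant mouse CAR LBD plus SRC-1 or NCoR, selected on SD medium lacking Leu and Trp. Pooled colonies treated with DMSO or test chemical for 3.5 h. β-Galactosidase normalized to cell density. SRC-1 reference: wild-type + DMSO = 100. NCoR reference: 10 µM androstenol = 100. Mean ± SD, two independent determinations, each in triplicate.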

Data set [2] deals with T2, Nuclear receptor subfamily 1 group I member 3 (Mus musculus, UniProt O35627).
T2 sequence (O35627 whole entry): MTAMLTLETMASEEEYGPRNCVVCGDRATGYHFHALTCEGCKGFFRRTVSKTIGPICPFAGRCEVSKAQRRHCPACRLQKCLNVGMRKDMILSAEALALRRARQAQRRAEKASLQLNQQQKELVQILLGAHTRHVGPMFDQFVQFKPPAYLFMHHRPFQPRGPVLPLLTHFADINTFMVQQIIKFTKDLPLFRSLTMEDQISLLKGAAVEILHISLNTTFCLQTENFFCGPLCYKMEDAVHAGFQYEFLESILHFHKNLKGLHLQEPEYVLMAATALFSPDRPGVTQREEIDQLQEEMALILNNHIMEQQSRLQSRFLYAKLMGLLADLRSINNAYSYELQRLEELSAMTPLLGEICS
Description: Activation of mouse CAR. The method in brief:
(§2)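 GAL4-DBD fused to mouse CAR LBD (residues 118-358), wild-type or point mutant, cotransfected with UASx4-tk-luc reporter and pCMVβ into HEK293 cells. Cells were exposed to final 1 µM, 2 µM or 10 µM test chemical, or 0.1% v/v DMSO, for 24 h after transfection. Luciferase was normalized to β-galactosidase and set against empty GAL4 vector (=1.0). Mean ± standard deviation, three independent experiments.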

The target in data set [3] is T3, mouse CAR (NR1I3), wild type (Mus musculus, UniProt O35627).
T3 sequence (O35627 whole entry): T2 sequence (O35627 whole entry)
Description: Activation of wild type mouse CAR expressed in HEK293 cells at 1 uM by mammalian one-hybrid assay. It is filed as cell-based. The following applies: HEK293 cells expressing wild type mouse CAR, read-out: FC. The method in brief: (§3)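 GAL4 DBD fused to mouse CAR LBD (residues 118-358), wild type or point mutant, cotransfected with UASx4-tk-luc reporter and pCMVβ into HEK293 cells. Cells cultured with DMSO (0.1% v/v) or compound (final 1, 2 or 10 µM). Lysed 24 h post-transfection. Luciferase normalized to β-galactosidase, expressed relative to empty GAL4 vector (=1.0). Mean ± SD, three independent experiments.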

Data set [4] has as its target T4, Nuclear receptor subfamily 1 group I member 3 (Mus musculus, UniProt O35627, F171L). Description: Decrease in nuclear co-repressor receptor binding to mouse CAR F171L mutant […] at 10 uM by yeast two-hybrid assay. It counts as cell-based. Also noted: scale not given: the % may be the effect or the level left. The method in brief: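 Yeast expressing wild-type or mutant mouse CAR LBD plus NCoR, selected on SD plates lacking leucine and tryptophan. Pooled colonies treated with DMSO or compound for 3.5 h. β-Galactosidase activity normalized to cell density. Reference is 10 µM androstenol (=100). Mean ± SD of two independent determinations, each in triplicate.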

Data set [5] concerns the target T5, Nuclear receptor subfamily 1 group I member 3 (Mus musculus, UniProt O35627, S251L). As to conditions: HEK293, mouse, read-out: Activity; call rule not given here.
Data set [6] concerns the target Nuclear receptor subfamily 1 group I member 3 (Mus musculus, UniProt O35627, L253F). The following applies: HEK293, mouse, read-out: Activity.
The target in data set [7] is T4, Nuclear receptor subfamily 1 group I member 3. Description: Enhancement of steroid receptor coactivator 1 binding to mouse CAR F171L mutant […] at 10 uM by yeast two-hybrid assay. It counts as cell-based. The method in brief: (§4)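 Yeast two-hybrid assay. Yeast co-expressing wild-type or mutant mouse CAR LBD and the SRC-1 partner were selected on SD plates lacking leucine and tryptophan. Random colonies were pooled and amplified, then treated with DMSO or test chemical for 3.5 h. β-galactosidase activity was normalized to cell density and set relative to wild-type mCAR + SRC-1 with DMSO (=100). Mean ± standard deviation of two determinations, each in triplicate.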

Data set [8] addresses T1, Nuclear receptor subfamily 1 group I member 3. Description: Effect on nuclear co-repressor receptor binding to mouse CAR H213A mutant […] at 10 uM by yeast two-hybrid assay. It is filed as cell-based. As to conditions: read-out: Activity. The method in brief:
as §1

For data set [9], the target named is T6, Nuclear receptor subfamily 1 group I member 3 (Mus musculus, UniProt O35627, T350M). Description: Decrease in mouse CAR T350M mutant activation expressed in HEK293 cells at 1 uM by mammalian one-hybrid assay. It is filed as cell-based. The following applies: read-out: Activity. The method in brief: as §3
Data set [10] has as its target T6, Nuclear receptor subfamily 1 group I member 3. Description: Decrease in steroid receptor coactivator 1 binding to mouse CAR T350M mutant […] at 1 uM by yeast two-hybrid assay. It counts as cell-based. The following applies: read-out: Activity. The method in brief:
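Yeast expressing wild-type or mutant mouse CAR LBD plus SRC-1, selected on SD plates lacking leucine and tryptophan. Pooled colonies treated with DMSO or compound for 3.5 h. β-Galactosidase activity normalized to cell density. Reference is wild-type CAR + SRC-1 with DMSO (=100). Mean ± SD of two independent determinations, each in triplicate.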

For data set [11], the target named is T5, Nuclear receptor subfamily 1 group I member 3. Description: Effect on steroid receptor co-activator 1 binding to mouse CAR S251L mutant […] at 1 uM by yeast two-hybrid assay. The following applies: read-out: Activity. It counts as cell-based. The method in brief:
as §4

Data set [12] addresses T1, Nuclear receptor subfamily 1 group I member 3. As to conditions: HEK293, mouse, read-out: Activity.
Data set [13] has as its target T4, Nuclear receptor subfamily 1 group I member 3. Description: Decrease in mouse CAR F171L mutant activation expressed in HEK293 cells at 10 uM by mammalian one-hybrid assay. It counts as cell-based. The following applies: read-out: Activity. The method in brief: as §3
For data set [14], the target named is T5, Nuclear receptor subfamily 1 group I member 3. Description: Activation of mouse CAR S251L mutant expressed in HEK293 cells at 10 uM by mammalian one-hybrid assay. It is filed as cell-based. The following applies: hek293, 10 µM. The method in brief: as §3
Data set [15] has as its target Nuclear receptor subfamily 1 group I member 3 (Mus musculus, UniProt O35627, T350A). Description: Activation of mouse CAR T350A mutant expressed in HEK293 cells at 10 uM by mammalian one-hybrid assay. It counts as cell-based. As to conditions: hek293, 10 µM. The method in brief:
as §3

The target in data set [16] is T7, Nuclear receptor subfamily 1 group I member 3 (Mus musculus, UniProt O35627, I252L). Description: Enhancement of steroid receptor coactivator 1 binding to mouse CAR I252L mutant […] at 2 uM by yeast two-hybrid assay. It is filed as cell-based. The method in brief: as §1
The target of data set [17] is T5, Nuclear receptor subfamily 1 group I member 3. Description: Decrease in nuclear co-repressor receptor binding to mouse CAR S251L mutant […] at 2 uM by yeast two-hybrid assay. It is filed as cell-based. The arrangement: scale not given: the % may be the effect or the level left. The method in brief:
as §1

Data set [18] deals with Nuclear receptor subfamily 1 group I member 3 (Mus musculus, UniProt O35627, F171A). Description: Effect on nuclear co-repressor receptor binding to mouse CAR F171A mutant […] at 2 uM by yeast two-hybrid assay. It counts as cell-based. As to conditions: read-out: Activity. The method in brief: as §1
The target of data set [19] is T4, Nuclear receptor subfamily 1 group I member 3. Description: Decrease in mouse CAR F171L mutant activation expressed in HEK293 cells at 2 uM by mammalian one-hybrid assay. As to conditions: read-out: Activity. It counts as cell-based. The method in brief:
as §2

Data set [20] has as its target T7, Nuclear receptor subfamily 1 group I member 3. Description: Activation of mouse CAR I252L mutant expressed in HEK293 cells at 2 uM by mammalian one-hybrid assay. It counts as cell-based. As to conditions: hek293, 2 µM. The method in brief: as §2

The text below walks through data of ChEMBL document CHEMBL1152300, “Ligand specificity of constitutive androstane receptor as probed by induced-fit docking and mutagenesis” (J Med Chem, 2008).

T5 sequence (O35627 whole entry S251L): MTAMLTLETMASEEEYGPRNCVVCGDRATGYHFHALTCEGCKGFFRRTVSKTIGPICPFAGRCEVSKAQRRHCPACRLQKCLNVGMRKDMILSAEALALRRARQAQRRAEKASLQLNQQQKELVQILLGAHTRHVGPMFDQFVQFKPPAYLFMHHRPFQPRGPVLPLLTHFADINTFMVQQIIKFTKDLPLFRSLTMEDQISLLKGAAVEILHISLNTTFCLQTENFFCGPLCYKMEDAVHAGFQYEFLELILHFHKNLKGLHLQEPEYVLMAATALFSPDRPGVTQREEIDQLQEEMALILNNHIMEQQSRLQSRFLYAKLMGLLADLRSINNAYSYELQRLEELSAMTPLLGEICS
T4 sequence (O35627 whole entry F171L, the tested form may be a part): as the sequence (O35627 whole entry S251L) above, with F171L, L251S counted along it
T1 sequence (O35627 whole entry H213A, the tested form may be a part): as the sequence (O35627 whole entry S251L) above, with H213A, L251S counted along it
T6 sequence (O35627 whole entry T350M): as the sequence (O35627 whole entry S251L) above, with L251S, T350M counted along it
T7 sequence (O35627 whole entry I252L): as the sequence (O35627 whole entry S251L) above, with L251S, I252L counted along it
Chain of Nuclear receptor subfamily 1 group I member 3 (Mus musculus, UniProt O35627, L253F) (O35627 whole entry L253F, the tested form may be a part): as the sequence (O35627 whole entry S251L) above, with L251S, L253F counted along it
Chain of Nuclear receptor subfamily 1 group I member 3 (Mus musculus, UniProt O35627, F171A) (O35627 whole entry F171A): as the sequence (O35627 whole entry S251L) above, with F171A, L251S counted along it
Chain of Nuclear receptor subfamily 1 group I member 3 (Mus musculus, UniProt O35627, T350A) (O35627 whole entry T350A): as the sequence (O35627 whole entry S251L) above, with L251S, T350A counted along it

`COc1ccc(C(=O)CCCc2ccccc2)cc1`: the Activity result in data set [1] is on record as “>= 50%”; in data set [2], “Active”.
Take `COc1ccccc1CC(CC(=O)Cc1ccccc1)OC` (stereo not drawn): in [3], the fold induction at 1 µM came out at 2. The Activity entry in [4] is given as “>= 50%”; in data set [2] it was “Active”; in data set [7], greater than 50%. Besides, the inhibition at 10 µM in [5] is less than 50%; in [6], no less than 50%. For the same compound, the activity at 10 µM in data set [8] was less than 50%.
As for `Clc1cnc(Oc2ccc(Oc3ncc(Cl)cc3Cl)cc2)c(Cl)c1`, the inhibition at 1 µM in data set [9] was 50%; in [10], no less than 50%. Besides, the fold induction at 1 µM in data set [3] was found to be 2. For the same compound, the activity at 1 µM in [11] was less than 50%.
With `C[C@]12CC[C@@H](O)C[C@@H]1CC[C@@H]1[C@@H]2CC[C@]2(C)C=CC[C@@H]12` [ANDROSTENOL], the inhibition at 10 µM was no less than 50% in data set [12], less than 50% in data set [13] and no less than 50% in data set [6]. For the same compound, the values for the Activity result in data set [4], in [14] and in data set [15] were “>= 50%”, less than 50% and less than 50%, respectively.
With `Clc1ccccc1C(c1ccccc1)(c1ccccc1)n1ccnc1` [CLOTRIMAZOLE], the Activity result in data set [16] is on record as “>= 50%”; in data set [17] it was “>= 50%”; in data set [20], 50%. Moreover, the activity at 2 µM in data set [18] was less than 50%. Besides, the inhibition at 2 µM in [19] amounted to 50%.
As for `COc1ccc(C(c2ccc(OC)cc2)C(Cl)(Cl)Cl)cc1` [METHOXYCHLOR], the inhibition at 10 µM is no less than 50% in [12], less than 50% in data set [13] and less than 50% in data set [5]. For the same compound, the Activity result in data set [7] is on record as “>= 50%”.
